Our source for the cytotoxicity values is ChEMBL document CHEMBL4513216, “Probing the Open Global Health Chemical Diversity Library for Multistage-Active Starting Points for Next-Generation Antimalarials” (ACS Infect Dis, 2020).

Structures are written as SMILES.

This data set is described as follows: Toxicity liver stage against HepG2, at 10uM. In kind it is cell-based. Set-up: test concentration 10 uM, cell line HepG2-A16-CD81EGFP. Particulars: human, HepG2-A16-CD81EGFP cells; read-out: INHIBITION
The procedure, abridged: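 Uninfected HepG2-A16-CD81EGFP cells, 3 × 10^3 per well, 1536-well, plated on prespotted compound at 10 μM final, parasite-free screening media added to match infected plates; puromycin 10 μM positive, DMSO 0.5% negative; run in parallel with 48 h PbLuc assay at 37 °C, 5% CO2; viability by CellTiter-Glo luminescence, normalized to controls.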

On to `CN(C1CCCN(c2ccccn2)C1)S(C)(=O)=O` (configuration not stated), for which the cytotoxicity at 10 µM was 1.07%. For the compound `COc1cc(CCC(=O)N2CCC(c3cc4nccnc4[nH]3)CC2)on1`, the cytotoxicity at 10 µM was 3.67%.

For `COc1cccc2cc(CNCc3ccnc(N4CCOCC4)c3)oc12`, the cytotoxicity at 10 µM is -8.55%.

Take `CC(C)Cc1cc(CNC(=O)C2CCCN(C(=O)N(C)C)C2)no1` (configuration not stated): the cytotoxicity at 10 µM turned out to be 2.31%. The figure for `NC(=O)C1CCN(C(=O)CCSCc2ccc(Cl)c(Cl)c2)CC1` is -1.35%; for `COc1cccc(CN2CCCC3(CCN(C(=O)c4ccco4)C3)C2)c1` (configuration not stated) it is 6.34%. As for `c1ccc(OC2CCCC2)c(CNC2CCc3ncnn3C2)c1` (configuration not stated), the cytotoxicity at 10 µM is -5.43%. The figure for `COc1ccc2c(ccn2CCC(=O)O)c1` is 15.4%. Regarding `Cc1nccn1-c1cncc(C2CCCN2Cc2ccccc2)n1` (configuration not stated), the cytotoxicity at 10 µM was -8.52%. For `CC(c1nc(C2CC2)no1)N1CCN(Cc2cccc(F)c2F)CC1` (configuration not stated) the value was -4.93%; for `CN(C)S(=O)(=O)N1CC[C@]2(O)CCN(CCCc3cccnc3)C[C@@H]2C1`, -6.55%. Turning to `COc1ccc(NC(=O)Cn2nc(C)c(C)cc2=O)c(OC)c1`, the cytotoxicity at 10 µM was -3.62%. For `Cc1cc(=O)n2nc(Oc3ccc(F)c(F)c3)sc2n1` the value was -15.8%.

`Cn1cccc1C(=O)N1CCC2(CC1)CN(c1cncnc1)C(=O)CO2`: the cytotoxicity at 10 µM stood at 4.35%.

`CN1CCCN(C(=O)c2cc3c(s2)CCN3C(=O)c2ccccc2)CC1`: the cytotoxicity at 10 µM worked out at 1.05%. For `O=C(NC1CCN(c2ncccc2F)C1)c1cccc(-n2ccnn2)c1` (configuration not stated) the value was 7.49%. For `COCc1ncc(-c2nccn2CCN(C)C)cn1` the value was 0.126%; for `N#Cc1cccc(NC(=O)C2CCCN2c2nccs2)c1` (configuration not stated), -5.28%; for `COc1cccc(CNCc2ccnc(N3CCOCC3)c2)c1OC`, 7.26%. The figure for `Cc1nc(C)n(C2CCCN(C(=O)c3cccc4[nH]ncc34)C2)n1` (configuration not stated) is -4.72%.

`O=C(c1ccco1)N1CC[C@H]2[C@H]1CCN2CC1CCOCC1`: the cytotoxicity at 10 µM was 5.12%. For `COC(=O)NCC(=O)NC1CC(C)(C)Cc2oc(C)cc21` (configuration not stated) the value was -20.8%; for `CCc1nc(C(=O)N2CCN(C)CC2C)nn1-c1ccccc1Cl` (configuration not stated), -2.38%; for `COCCOc1ccccc1CNCC1COC2(CCCC2)O1` (configuration not stated), -143%. For `Cc1nc(N[C@H]2COC[C@@H]2N2CCCCC2)c2c(C)nn(C)c2n1` the value was -1.21%; for `COC[C@@H]1CCCN1C(=O)CCc1c(C)nn(C)c1C`, 5.01%. On to `CCc1nc(CN2CCOC(CN(C)c3cccnn3)C2)cs1` (configuration not stated), for which the cytotoxicity at 10 µM was found to be 5.35%.

Take `Cc1ccc(Cl)cc1N1CCC(CNC(=O)CCn2ccnc2)C1` (configuration not stated): the cytotoxicity at 10 µM was -9.7%. For `CCNC(=O)NCc1ccc(-n2ccc(C(F)(F)F)n2)cc1` the value was -4.7%. For `CN(C)c1nc2c(c(NCc3cc(O)ncn3)n1)CCCC2`, the cytotoxicity at 10 µM was -12.4%. For `COc1cccc(C2(NC(=O)CCNC(C)=O)CC2)c1` the value was 1.6%; for `CCOc1ncccc1C(=O)N1CCCC1Cn1cc(C)cn1` (configuration not stated), 0.787%; for `Cc1cnc(N2CCC3(CCN(CC4CC4)C3=O)CC2)nc1`, 6.17%.

For the compound `CCc1noc(CN2CCCN(C(C)=O)CC2)n1`, the cytotoxicity at 10 µM is -1.25%.

`Cc1cc(C)nc(N2CCN(Cc3nccn3C)CC2)n1`: the cytotoxicity at 10 µM was -20.9%. For `CS(=O)(=O)c1cccc(OCC(=O)N2CCCC2c2ccc[nH]2)c1` (configuration not stated) the value was 3.92%; for `O=C(c1ccn(-c2ccccc2Cl)n1)N1CCSCC1`, 15.6%.

With `COc1cc(Cl)c(NC(=O)NCCn2cccc2)cc1OC`, the cytotoxicity at 10 µM was -0.473%.

As for `CSc1ccc(CNC(=O)Cc2c(C)n[nH]c2C)cc1`, the cytotoxicity at 10 µM turned out to be 4.16%.

For `Cc1nc(CN2CCc3ncnc(-c4cccnc4)c3CC2)cs1`, the cytotoxicity at 10 µM is 7.51%. With `Cn1ccnc1COc1ccc(CN2CCN(CCO)CC2)cc1`, the cytotoxicity at 10 µM is -10.2%. Take `CC(C)CNC(=O)C1(Cc2ccccc2-c2cccs2)CCNC1` (configuration not stated): the cytotoxicity at 10 µM was -31.2%. The figure for `Cc1nc(N(C)C)nc(-c2cccc(-c3ccn(CCCF)n3)c2)c1C` is 3.7%. The figure for `OC(CNc1cncc(OCc2ccccc2)n1)c1ccco1` (configuration not stated) is -1.53%. The figure for `O=C(NCCn1ccnc1)NCC(c1ccco1)N1CCCC1` (configuration not stated) is 2.01%; for `Cn1cc(Br)cc1C(=O)NCC(C)(O)c1ccsc1` (configuration not stated) it is -49%. As for `CCCS(=O)(=O)N1CCC2(CCC(=O)N(Cc3ccccc3)C2)CC1`, the cytotoxicity at 10 µM came to 11.2%. `COc1nccnc1-c1cc(NC2CCNCC2)nc2[nH]ccc12`: the cytotoxicity at 10 µM is -10.7%. For the compound `Cc1cc(CN(Cc2cccs2)CC2CCCO2)no1` (configuration not stated), the cytotoxicity at 10 µM amounted to 2.86%. The figure for `COc1ccc(Cc2nnc3n2N=C(C(C)(C)C)CS3)cc1` is 10.7%. For the compound `Cc1ncsc1C(=O)N1CC[C@@H]2[C@@H](CC1)OCCN2c1cccnc1`, the cytotoxicity at 10 µM was found to be 9.4%. For `O=C(NCc1cc2n(n1)CCCN(Cc1ccc(CO)o1)C2)C1CCC1` the value was 5.46%; for `CCC(=O)NCC(=O)NCC(C)(C)c1cccc(Br)c1`, -2.32%; for `Cc1ccccc1C(O)c1ccncc1` (configuration not stated), -4.84%.

For `Cn1cc(S(=O)(=O)N2CCCC2Cn2ccnc2)cc1C(N)=O` (configuration not stated), the cytotoxicity at 10 µM was 2.8%.

Turning to `Cc1ncc(CNC(=O)NCc2c(F)cccc2OC(F)F)s1`, the cytotoxicity at 10 µM is -4.27%. The figure for `Cc1ccc(O)c(CNC2CCCN(Cc3noc(C4CC4)n3)C2)n1` (configuration not stated) is -5.59%; for `CCc1nc(C)c(CN2CCOC(CCCC(C)C)C2)[nH]1` (configuration not stated) it is -20%. As to `O=C(NC1CC1)[C@H]1C[C@H]2OCC[C@H]2N(CC2CC2)C1`, the cytotoxicity at 10 µM amounted to 2.76%. As to `CO[C@H]1CN(C(=O)c2ccc(-c3ccccc3)[nH]2)CC[C@H]1N`, the cytotoxicity at 10 µM was found to be 3.64%. The figure for `CCCNC(=O)N1CCc2ccc(S(=O)(=O)N3CCN(C)CC3)cc2C1` is -10%; for `Fc1ccc(OCCCNC2=NCCCN2)cc1` it is -7.91%. Consider `O=C(CN1CCCC(c2ccn[nH]2)C1)Nc1nc2c(s1)CCC2` (configuration not stated), for which the cytotoxicity at 10 µM is -42.4%. As for `CS(=O)(=O)Nc1cccc(CNC(=O)CCC(=O)c2cccs2)c1`, the cytotoxicity at 10 µM worked out at 1.73%. For `CN(C)CCn1c2c(ccc1=O)CCN(Cc1cnn(C)c1)CC2` the value was -2.65%; for `Cc1cn2c(n1)CCC(NC(=O)c1ccc(CS(C)(=O)=O)cc1)C2` (configuration not stated), -2.19%; for `COCC(O)CN(C)C(=O)NC1CCN(Cc2ccccn2)CC1` (configuration not stated), -0.0353%. The figure for `Cc1nc(CNC(=O)[C@@H]2CCCN2C(=O)OC(C)(C)C)cs1` is -0.602%.

With `Cc1ccccc1C(=O)N1CCC2(CC1)CC(c1cnn(C)c1)CO2` (configuration not stated), the cytotoxicity at 10 µM is -75%. For `Cc1c(F)cc(C(=O)O)cc1S(=O)(=O)Nc1ccccc1` the value was -4.54%. The figure for `CC(NC(=O)CCCC(=O)c1cccs1)c1nnc2n1CCC2` (configuration not stated) is -10.2%; for `CC1CCc2nn(CCNC(=O)Cc3ccc(F)cc3)c(=O)cc2C1` (configuration not stated) it is 7.61%.
